The results in this text go back to PMC3644109 (Nature Communications, 2013).

The term EC50 denotes the concentration at which the effect is half-maximal. Read a high EC50 as a less potent agent. Usually Km stands for the substrate concentration at which the rate is half of its maximum.

In series [1] the target is T1, AtALMT9 (Arabidopsis thaliana, UniProt Q9LS46).
T1 sequence (Q9LS46 1-598): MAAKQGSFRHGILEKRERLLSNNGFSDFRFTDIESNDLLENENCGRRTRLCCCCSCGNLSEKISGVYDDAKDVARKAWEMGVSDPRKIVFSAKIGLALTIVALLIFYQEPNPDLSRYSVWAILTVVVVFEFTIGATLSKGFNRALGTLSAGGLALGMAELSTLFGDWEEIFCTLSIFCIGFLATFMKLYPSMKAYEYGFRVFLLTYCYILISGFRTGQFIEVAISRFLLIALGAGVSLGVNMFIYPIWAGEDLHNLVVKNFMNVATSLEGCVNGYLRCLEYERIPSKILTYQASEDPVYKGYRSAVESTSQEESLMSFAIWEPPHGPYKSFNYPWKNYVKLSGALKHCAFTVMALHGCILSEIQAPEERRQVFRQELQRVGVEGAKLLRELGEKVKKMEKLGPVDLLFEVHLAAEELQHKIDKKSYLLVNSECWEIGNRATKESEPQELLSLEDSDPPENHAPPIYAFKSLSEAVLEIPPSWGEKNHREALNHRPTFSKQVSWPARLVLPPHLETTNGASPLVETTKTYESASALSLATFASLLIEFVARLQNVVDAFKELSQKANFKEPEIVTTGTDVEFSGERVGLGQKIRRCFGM
The series can be described thus: patch clamp of excised cytosolic-side-out vacuolar patches, Hill fit. It counts as cell-based. For orientation: In patch-clamp work, channel activity is measured electrically.

The target of series [2] is T1, AtALMT9. The series can be described thus: patch clamp of excised cytosolic-side-out vacuolar patches, chloride current. Format: biochemical. The conditions noted are these: activator; 1 mM cytosolic; 100 mM chloride bath, pH 7.5. The method, boiled down:
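Vacuoles came from transiently transformed N. benthamiana leaves expressing the channel (2–3 days post-agroinfiltration) and were released from mesophyll protoplasts by EDTA and mild osmotic shock. Excised cytosolic-side-out patches (seal >2 GΩ) were held in symmetrical chloride: pipette 100 mM HCl pH 6, bath 100 mM HCl, 3 mM MgCl₂, 0.1 mM CaCl₂ pH 7.5. Test compound was perfused on the cytosolic side. Steady currents were compared at -120 mV, before versus after.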

Series [3] concerns the target T1, AtALMT9. The series can be described thus: patch clamp of excised cytosolic-side-out vacuolar patches, chloride current. Format: biochemical. The conditions noted are these: activator, not permeant, -120 mV, chloride bath, pH 7.5.
Substrate in series [4]: O=C(O)C[C@H](O)C(=O)O
The series can be described thus: cells, lysate or membranes. As to conditions: malate transport into vacuole.

At AtALMT9 [1], `O=C(O)C[C@H](O)C(=O)O` [malate] returned an EC50 of 300 µM.

Turning to `O=C(O)/C=C/C(=O)O` [fumarate], the “fold increase of chloride current at 1 mM” value on AtALMT9 [2] is reported as 5.7±0.4 fold.

As for `O=C(O)c1cccc(C(=O)O)c1` [isophtalate], on AtALMT9 [3], the “fold increase of chloride current” value stood at 2.1±0.1 fold.

`O=C(O)CC(=O)C(=O)O` [oxaloacetate]: at AtALMT9 [2], the “fold increase of chloride current at 1 mM” value was determined as 2.0±0.2 fold.

B1: AtALMT9 (Arabidopsis thaliana) (protein)
chain: T1 sequence (Q9LS46 1-598)
Turning to B1, the Km in series [4] is reported as 27 mM.
